Results from ChEMBL document CHEMBL4385647, “Design, synthesis and biological evaluation of 3-hydroxyquinazoline-2,4(1H,3H)-diones as dual inhibitors of HIV-1 reverse transcriptase-associated RNase H and integrase” (Bioorg Med Chem, 2019).
Active and inactive are the calls of the source. The calls are words filed in the database; no cut-off is given here.

Legend:
[1] = Inhibition of HIV reverse transcriptase RNase H activity; set-up: species or system Human immunodeficiency virus
Procedure, shortened: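 Wild-type HIV-1 BH10 RT (20-40 nM), expressed in E. coli, was incubated at 37°C in 50 mM Tris-HCl pH 8.0, 50 mM NaCl, 5 mM MgCl2 and 5% DMSO. Cleaved substrate was quantified over 0.2-100 μM compound against a DMSO-only control. IC50 was taken from dose-response curves.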

[2] = Cytotoxicity in mock-infected human MT4 cells assessed as reduction in cell viability incubated for 5 days by MTT assay; type: cell-based
Procedure, shortened: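 Mock-infected MT-4 cells at 6×10^5 cells/mL were exposed to serial five-fold compound dilutions in triplicate wells in parallel with the infected series. After 5 days, viability was read by MTT at 540 and 690 nm from the median OD of two or three wells.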

[3] = target: Human immunodeficiency virus type 1 reverse transcriptase (Human immunodeficiency virus 1, UniProt Q72547); assay: Inhibition of HIV1 reverse transcriptase RNase H activity expressed in Escherichia coli using 32P-labeled template 31Trna RNA and DNA oligonucleotide 21P
[4] = system: Human immunodeficiency virus 1; assay: Antiviral activity against HIV1 3B infected in human MT4 cells incubated for 5 days by MTT assay; type: functional, organism-based; details: Human immunodeficiency virus 1, 3B, MT4, 120 h
Procedure, shortened: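 MT-4 cells resuspended at 6×10^5 cells/mL and infected with 100-300 CCID50 of HIV-1 IIIB or HIV-2 ROD. Serial five-fold compound dilutions were tested in triplicate wells. After 5 days, viability was measured by MTT reduction with absorbance read at 540 and 690 nm, using the median OD of two or three wells.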

[5] = target: Human immunodeficiency virus type 1 integrase (Human immunodeficiency virus 1) (UniProt Q7ZJM1); assay: Inhibition of strand transfer activity of HIV1 integrase expressed in Escherichia coli at 0.1 to 10 uM using DNA complexes containing 32P-labeled INT1ST and non-labeled INT2
Procedure, shortened: (§1)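 Wild-type HIV-1 IN, expressed in E. coli, was assayed for strand transfer with DNA complexes of 32P-labeled INT1ST and unlabeled INT2 at 1% DMSO. Percent inhibition was measured at […].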

[6] = target: Human immunodeficiency virus type 1 integrase (Human immunodeficiency virus 1) (UniProt Q7ZJM1); assay: Inhibition of strand transfer activity of HIV1 integrase expressed in Escherichia coli at 10 uM using DNA complexes containing 32P-labeled INT1ST and non-labeled INT2; procedure, shortened: as §1
[7] = target: T1, Human immunodeficiency virus type 1 integrase (Human immunodeficiency virus 1, UniProt Q7ZJM1); assay: Inhibition of HIV integrase strand transfer activity
[8] = Apparent permeability in human Caco2 cells by LC analysis; type: ADME, cell-based; details: Caco-2
Procedure, shortened: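 Transport was measured across Caco-2 cell monolayers, with nadolol and metoprolol as controls. Papp (cm/s) was calculated as (dCr/dt)×Vr/(A×C0), where dCr/dt is the cumulative receiver-chamber concentration over time.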

[9] = target: T1, Human immunodeficiency virus type 1 integrase; assay: Inhibition of strand transfer activity of HIV1 integrase expressed in Escherichia coli using DNA complexes containing 32P-labeled INT1ST and non-labeled INT2

Sequence of Human immunodeficiency virus type 1 integrase (Human immunodeficiency virus 1) (Q7ZJM1 as listed by the source): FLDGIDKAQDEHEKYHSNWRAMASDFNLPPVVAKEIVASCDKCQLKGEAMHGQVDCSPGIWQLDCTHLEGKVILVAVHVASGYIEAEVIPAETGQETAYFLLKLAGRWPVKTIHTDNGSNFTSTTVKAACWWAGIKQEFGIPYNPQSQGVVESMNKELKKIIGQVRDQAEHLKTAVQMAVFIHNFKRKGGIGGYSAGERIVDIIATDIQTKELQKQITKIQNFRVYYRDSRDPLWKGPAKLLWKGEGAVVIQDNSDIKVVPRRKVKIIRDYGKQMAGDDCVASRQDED
T1 sequence (Q7ZJM1 whole entry): as the sequence (Q7ZJM1 as listed by the source) above

| Compound | CC50 at 120 h [2] | IC50 [3] | EC50 [4] | further results |
| --- | --- | --- | --- | --- |
| NS(=O)(=O)c1ccc(-c2ccc(Cn3cc(O)c(=O)c(C(=O)O)c3)cc2)cc1 | – | – | – | IC50 [1]: 0.65 µM |
| O=c1[nH]c2cc(NS(=O)(=O)c3ccc(F)cc3)ccc2c(=O)n1O | > 356 µM | 5.68 µM | > 356 µM | – |
| NCc1ccc(-c2ccc(Cc3cc(=O)n(O)c4ncccc34)cc2)cc1 | – | – | – | IC50 [1]: 0.045 µM |
| O=c1[nH]c2ccc(NS(=O)(=O)c3cccc(C(F)(F)F)c3)cc2c(=O)n1O | 176 µM | 2 µM | > 176 µM | – |
| Cc1cccc(S(=O)(=O)Nc2ccc3c(=O)n(O)c(=O)[nH]c3c2)c1 | 310 µM | 4.1 µM | > 310 µM | – |
| O=c1[nH]c2cc(NS(=O)(=O)c3ccc4ccccc4c3)ccc2c(=O)n1O | 220 µM | 20.1 µM | > 220 µM | inhibition [5]: Active; inhibition [6]: 50 to 60% |
| COc1ccc(Cc2nc(O)c(O)c(C(=O)O)n2)cc1Br | – | – | – | IC50 [1]: 1.4 µM |
| CCOC(=O)C(=O)CC(=O)/C=C/c1cccn1Cc1ccccc1Cl | – | – | – | IC50 [1]: 7.3 µM |
| O=c1[nH]c2ccc(NS(=O)(=O)c3ccc(F)cc3)cc2c(=O)n1O | 199 µM | 2.25 µM | > 199 µM | – |
| O=C(Nc1ccc2c(=O)n(O)c(=O)[nH]c2c1)c1ccc(F)cc1 | 43 µM | 3.73 µM | > 43 µM | – |
| Cc1cc(C)c(S(=O)(=O)Nc2ccc3c(=O)n(O)c(=O)[nH]c3c2)c(C)c1 | 154 µM | 3.24 µM | > 154 µM | – |
| O=C(NCc1c(F)cc(F)cc1F)c1cn2c(c(O)c1=O)C(=O)N1[C@H]3CC[C@H](C3)O[C@@H]1C2 [BICTEGRAVIR] | – | – | – | IC50 [7]: 0.0075 µM |
| O=c1[nH]c2cc(NS(=O)(=O)c3ccc(-c4ccccc4)cc3)ccc2c(=O)n1O | > 305 µM | 11.7 µM | > 305 µM | – |
| COCCc1ccc(OCC(O)CNC(C)C)cc1 (stereo unspecified) [METOPROLOL] | – | – | – | Papp [8]: 14.7 ×10⁻⁶ cm/s |
| O=C(Nc1ccc2[nH]c(=O)n(O)c(=O)c2c1)c1ccccc1F | 168 µM | 4.29 µM | > 168 µM | – |
| CC(C)c1ccc(O)c(=O)c(O)c1 [BETA-THUJAPLICINOL] | 2.83 µM | 1.98 µM | > 2.83 µM | IC50 [1]: 3.8 µM |
| O=c1[nH]c2cc(NS(=O)(=O)c3cccc(C(F)(F)F)c3)ccc2c(=O)n1O | 80.2 µM | 5.33 µM | > 80.2 µM | – |
| Cc1nnc(C(=O)NC(C)(C)c2nc(C(=O)NCc3ccc(F)cc3)c(O)c(=O)n2C)o1 | 6.51 µM | – | 0.015 µM | – |
| O=c1[nH]c2ccc(NS(=O)(=O)c3ccc4ccccc4c3)cc2c(=O)n1O | 208 µM | 0.41 µM | > 208 µM | Papp [8]: < 0.19 ×10⁻⁶ cm/s; IC50 [9]: 0.85 µM |
| Cc1ccc(C(=O)Nc2ccc3c(=O)n(O)c(=O)[nH]c3c2)cc1 | 10.9 µM | 2.74 µM | > 10.9 µM | – |
| O=C(Nc1ccc2c(=O)n(O)c(=O)[nH]c2c1)c1cccc(F)c1 | 39.8 µM | 3.73 µM | > 39.8 µM | – |
| O=C(Nc1ccc2c(=O)n(O)c(=O)[nH]c2c1)c1ccccc1 | 36.6 µM | 2.52 µM | > 36.6 µM | – |
| CC(C)(C)NCC(O)COc1cccc2c1CC(O)C(O)C2 (stereo unspecified) [NADOLOL] | – | – | – | Papp [8]: 0.09 ×10⁻⁶ cm/s |
| O=C(Nc1ccc2c(=O)n(O)c(=O)[nH]c2c1)c1ccc(C(F)(F)F)cc1 | 316 µM | 6.09 µM | > 316 µM | – |
| CC(C)(C)c1ccc(S(=O)(=O)Nc2ccc3c(=O)n(O)c(=O)[nH]c3c2)cc1 | 307 µM | 5.88 µM | > 307 µM | inhibition [5]: Active; inhibition [6]: 50 to 60% |
| O=c1[nH]c2ccc(NS(=O)(=O)c3ccccc3)cc2c(=O)n1O | 213 µM | 1.19 µM | > 213 µM | – |
| O=C1Cc2cc(Cc3ccc(-c4ccccc4)cc3)ccc2C(=O)N1O | – | – | – | IC50 [1]: 0.8 µM |
